From the RNAGym collection of RNA variant scans (doi:10.1126/science.aae0568)
This sample holds only a part of the variants without activity.

B1: tRNA (parent)
chain: GUUCCGUUGGCGUAAUGGUAACGCGUCUCCCUCCUAAGGAGAAGACUGCGGGUUCGAGUCCCGUACGGAACG

Variants of: B1
Test: yeast fitness relative to wild type (ratio to wild type); higher = fitter; tRNA-Arg(CCU), competitive growth, 37 C, YPD
Outline: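 For this measurement, the tRNA-Arg(CCU) gene was varied by chemical synthesis at a 3% per-site mutation rate across 69 sites, and each variant was placed at the native genomic locus in Saccharomyces cerevisiae. The pooled strains went through a 24-hour competition in YPD at 37°C in six parallel replicates, with amplicons from start and end populations read by 100-nucleotide paired-end sequencing. Darwinian fitness relative to wild type followed from the change in each genotype's frequency. Genotypes needed ≥ 100 starting reads, and estimates < 0.5 were set to 0.5.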

Variant	yeast fitness
U3A G12A C46G	0.657
U3A C60A C61U A69U	0.597
U3A G23A A69C	0.571
U3A G17A	0.829
U3A G18A C22U A65U	≤ 0.5
U3A C30U A43C	0.554
U3A C34A C60U	≤ 0.5
U3A G9A U19A C61G	≤ 0.5
U3A G25A C49G A65G A69U	≤ 0.5
U3A C31U U53A	0.518
U3A C49U G63A	0.764
U3A C30G G38C	0.987
U3A C31U U47C	0.871
U3A G12A U19A	0.763
U3A C46U G48A	0.695
U3A C29G A57G	≤ 0.5
U3A C24U C46U G48A C49G	≤ 0.5
U3A C27U A36G	0.594
U3A G17A C22U A70C	0.528
U3A C46U G56C A69U	≤ 0.5
U3A C46A G63A A69C	0.731
U3A C49A A69U	0.558
U3A C24G C29U A36G	0.639
U3A G12A C24U A45U U64C	≤ 0.5

Variant	yeast fitness
U3A C24U G39A	≤ 0.5
U3A C24G C33G G51A U53A G56A G67C	≤ 0.5
U3A C31A C34A A37C	0.661
U3A C27G C31U C33U A42C C49U	≤ 0.5
U3A C30G A57C G58C	≤ 0.5
U3A C55U G56C	≤ 0.5
U3A G17A C22U U64C	≤ 0.5
U3A C27U A69C	0.713
U3A C46A G56A	0.713
U3A C31U A45U G68C	≤ 0.5
U3A G25A	1.09
U3A G25A A69C	0.773
U3A C31U A36C	0.571
U3A C31U	1.02
U3A C30G C55U	0.673
U3A G6A	0.981
U3A C46U A69C	0.76
U3A G12C G58A	0.579
U3A C29A A37G	≤ 0.5
U3A G6A A37C C55G G58C	≤ 0.5
U3A G9C A20G C29A G67U	0.633
U3A G25A C49G A65G	≤ 0.5
U3A C22U	0.738
U3A G18A C22U U64C A70G	≤ 0.5

Variant	yeast fitness
U3A C30G G38C A69C	0.671
U3A C55U G68C	0.573
U3A C30G C31U G67C	≤ 0.5
U3A G25C C34U G41A C49G	≤ 0.5
U3A C24G U47C A57U	≤ 0.5
U3A C33U A45C	≤ 0.5
U3A G9C C27G	≤ 0.5
U3A G12A C24G C29U A36G	≤ 0.5
U3A G9C A65C	≤ 0.5
U3A G25A G58A	0.782
U3A C27A A42G C46G	≤ 0.5
U3A C24G C29U A36G A43U	≤ 0.5
U3A C27G C31U C33U A42C	≤ 0.5
U3A G9A A14G C49U	≤ 0.5
U3A C29G A40U G41C A42C	≤ 0.5
U3A C33U U59C	≤ 0.5
U3A G9C G39A C55U A70C	≤ 0.5
U3A C30G U64A A69C	≤ 0.5
U3A G6C A20U A36U	0.571
U3A G17C A20C U28A C46A	≤ 0.5
U3A G9A A20G	0.665
U3A C27A A43G	0.586
U3A C30G U54C	0.502
U3A C29G G38A C62G	≤ 0.5

Variant	yeast fitness
U3A G10A C30U C60G	≤ 0.5
U3A G9C C24G C30U C34A G51A	≤ 0.5
U3A C24G C31U C62U A65C	≤ 0.5
U3A C31U A36C A65U	≤ 0.5
U3A G10C A36U A40C C60G A70G	≤ 0.5
U3A G18C U28A	≤ 0.5
U3A C29G C60G	≤ 0.5
U3A C46U C49U U53C	≤ 0.5
U3A G12C U13C A69C	0.732
U3A G12C U13C A69U	1.13
U3A C31U A40C G48A G68C	≤ 0.5
U3A C29U U59G C66U	≤ 0.5
U3A G18A C22U U64C	≤ 0.5
U3A C33G C34G U35A G44A	0.556
U3A G12A A20C C29G G67A	≤ 0.5
U3A C31G C66U	0.641
U3A G9C G67C	≤ 0.5
U3A C27U C55A	0.535
U3A C66G G68C	0.623
U3A C61G	0.767
U3A C61A	0.778
U3A C24U	0.765
U3A C24G	0.645
U3A G9C G56C	≤ 0.5

Variant	yeast fitness
U3A C46A C66U	0.734
U3A G17A C22U A43C A69C	≤ 0.5
U3A C30G C33U	0.536
U3A G9C C34U	0.548
U3A C62U	0.961
U3A G17C G38A	0.557
U3A G6U G12C C22A C55G	≤ 0.5
U3A G12A A14U C46A	≤ 0.5
U3A C31G A43U C60G A65C G67C	0.664
U3A C60U C66G	0.658
U3A C27U G41C U64C A70C	0.896
U3A C30U C31U G52A	≤ 0.5
U3A G17A C22U G48A C62A	≤ 0.5
U3A C29G	0.575
U3A G10C A36U A40C	≤ 0.5
U3A C31U G52A	0.614
U3A G17A C22U C66U	0.616
U3A C31A C34A A37C G68C	≤ 0.5
U3A C24U C30U	≤ 0.5
U3A C46G U47C	0.675
U3A C27G C62U A65U	≤ 0.5
U3A G12C U19C	≤ 0.5
U3A C34G A45G	0.537
U3A G9C A20G C29A	≤ 0.5

Variant	yeast fitness
U3A C27G	0.643
U3A C27A	0.86
U3A G10C C24G A37U G38A G48C	≤ 0.5
U3A C34U A43G C49A G52A	≤ 0.5
U3A C31U G63C G67C A69U	0.558
U3A C24U A40U G50C A70U	≤ 0.5
U3A C24U A45C	0.688
U3A G12C U13C C66U	0.664
U3A G9A A14C C55U A70G	≤ 0.5
U3A G6C C34G G38C A45G U59G	≤ 0.5
U3A C30U G52A	≤ 0.5
U3A C30G C31U C61U	≤ 0.5
U3A C46A	1.05
U3A G18A C22U C61A	≤ 0.5
U3A C61U G67A	0.562
U3A G12C A21C A36C G68C	≤ 0.5
U3A G18A A45G A57C	≤ 0.5
U3A C49U A65G	0.711
U3A G12C U28C G56A C60G	≤ 0.5
U3A C33U A43C	≤ 0.5
U3A C24G C31U C61A	0.533
U3A G9C A20C A21C G25A G56A U64C	0.73
U3A G10C A36U A40C A65G	≤ 0.5
U3A G10A C27U A40U	≤ 0.5

Variant	yeast fitness
U3A C29U C31A A40C	0.631
U3A G6A U16A C24G A37U C49U C62U	0.61
U3A G9A U28G	≤ 0.5
U3A G9C C33G A42U A43U A65C G68C	≤ 0.5
U3A G6C C55U G63A	≤ 0.5
U3A C29G G52A C66G	≤ 0.5
U3A C24U G39A C55A	≤ 0.5
U3A G18A	0.661
U3A C24U A40U G48A	≤ 0.5
U3A C24G C31U C62A	≤ 0.5
U3A G18C A43C G58C	≤ 0.5
U3A G17A C22U C46G	≤ 0.5
U3A G9A A15C C27U A57U C62A	0.667
U3A G9A C29U	0.751
U3A C30U G50C	≤ 0.5
U3A C27U A36G A70U	0.729
U3A C24A C27U G56C C66U	≤ 0.5
U3A G9A G48A	0.621
U3A C30U A42G	0.757
U3A C49U C60U A70G	0.551
U3A G23C	0.653
U3A C49A U53G A57U	0.798
U3A C66U	0.891
